From ChEMBL document CHEMBL2034867, “S-Farnesyl-Thiopropionic Acid (FTPA) Triazoles as Potent Inhibitors of Isoprenylcysteine Carboxyl Methyltransferase” (ACS Med Chem Lett, 2012)
The source made the active and inactive calls. No cut-off for these calls is given here.

Legend:
[1] = biological target: T1, Protein-S-isoprenylcysteine O-methyltransferase (Homo sapiens, UniProt O60725); test: Specific activity at ICMT at 10 uM relative to AFC
Summary of the method: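 Single-point vapor diffusion assay at 10 μM inhibitor. Icmt specific activity is expressed as percent of the no-inhibitor AFC control.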

MEF [2] = test: Cytotoxicity against icmt-double mutant MEF cells after 5 days by MTT assay; assay type: cell-based; settings: Mus musculus, 120 h
Summary of the method: (§1)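 MEFs from Icmt+/+ or Icmt–/– animals were seeded at 1000 cells/well in DMEM with 10% FBS for 24 h. Medium was then changed to DMEM with 5% FBS containing compound at various concentrations, or 0.1% DMSO. After 5 days, MTT (5 mg/mL) was added for 4 h at 37 °C. Medium was removed, formazan dissolved in DMSO, and absorbance read at 590 nm.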

MEF [3] = test: Cytotoxicity against icmt-positive MEF cells after 5 days by MTT assay; assay type: functional, cell-based; settings: Mus musculus, 120 h; summary of the method: as §1
[4] = biological target: T1, Protein-S-isoprenylcysteine O-methyltransferase; test: Inhibition of ICMT in cell free system
[5] = biological target: T1, Protein-S-isoprenylcysteine O-methyltransferase; test: Inhibition of Icmt-mediated GFP-K-Ras membrane localization in human Jurkat T cells at 10 uM after 24 hrs by fluorescent microscopic analysis; assay type: cell-based
Summary of the method: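 Jurkat T cells (E6.1) were transfected with GFP-K-Ras and treated for 24 h with compound, vehicle, or 25 μM simvastatin. Cells were placed on poly-L-lysine-coated coverslips (100 μg/mL) and fixed in 3.7% formaldehyde for 10 min. GFP localization was scored by fluorescence microscopy in random fields of 100 cells as normal membrane, partial mislocalization or complete mislocalization.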

[6] = Cytotoxicity against human PA-TU-8902 cells after 5 days by MTT assay; assay type: functional, cell-based; settings: PaTu 8902, 120 h

T1 sequence (O60725 whole entry, the tested form may be a part): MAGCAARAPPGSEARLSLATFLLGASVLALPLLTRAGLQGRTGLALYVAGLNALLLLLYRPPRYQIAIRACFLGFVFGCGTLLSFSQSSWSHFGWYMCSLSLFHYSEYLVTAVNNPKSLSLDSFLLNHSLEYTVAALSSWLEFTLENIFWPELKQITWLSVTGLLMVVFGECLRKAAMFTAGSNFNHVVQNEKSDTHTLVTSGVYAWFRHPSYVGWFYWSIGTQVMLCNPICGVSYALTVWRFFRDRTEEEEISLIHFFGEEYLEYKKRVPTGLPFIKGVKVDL

Structure (SMILES) | Activity [1] | also measured
C/C(=C\CSCCC(=O)O)CCn1cc(CCc2ccc(-c3ccc(F)cc3)cc2)nn1 | 42% | –
COC(=O)CCSC/C=C(\C)CCn1cc(CCc2ccc(-c3cccs3)cc2)nn1 | 57% | –
C/C(=C\CSCCC(=O)O)CCn1cc(CCc2ccc(-c3cccc(C#N)c3)cc2)nn1 | 74% | –
CCCCCc1cn(CC/C(C)=C/CSCCC(=O)OC)nn1 | 76% | –
CCCCCCCCCCc1cn(CC/C(C)=C/CSCCC(=O)OC)nn1 | 67% | –
COC(=O)CCSC/C=C(\C)CCn1cc(-c2ccc(C(C)(C)C)cc2)nn1 | 84% | –
COC(=O)CCSC/C=C(\C)CCn1cc(-c2ccc(OC)cc2)nn1 | 91% | –
CC(C)=CCC/C(C)=C/CC/C(C)=C/Cc1cn(CC(=O)O)nn1 | 65% | –
C/C(=C\CSCCC(=O)O)CCn1cc(CCOC2CCCCO2)nn1 (centres undefined) | 90% | IC50 [4]: > 100 µM
C/C(=C\CSCCC(=O)O)CCn1cc(-c2ccc(C(C)(C)C)cc2)nn1 | 88% | –
COC(=O)CCSC/C=C(\C)CCn1cc(CCc2ccc(-c3ccc(F)cc3)cc2)nn1 | 28% | –
COC(=O)CCSC/C=C(\C)CCn1cc(CCc2cccc(-c3ccccc3)c2)nn1 | 65% | IC50 (MEF [2]): > 100 µM; IC50 (MEF [3]): 55 µM; IC50 [4]: 29 µM
COC(=O)CCSC/C=C(\C)CCn1cc(CC/C=C(\C)CCC=C(C)C)nn1 | 59% | –
CC(C)=CCC/C(C)=C/CC/C(C)=C/CCc1cn(CCC(=O)O)nn1 | 69% | –
COC(=O)CCSC/C=C(\C)CCn1cc(CCOC2CCCCO2)nn1 (centres undefined) | 80% | –
CC(C)=CC/C(=C\CSC[C@H](NC(=O)c1ccccc1Oc1ccccc1)C(=O)O)CCc1ccc(-c2ccccc2)cc1 | – | IC50 [4]: 2.5 µM
COC(=O)CCSC/C=C(\C)CCn1cc(CCc2ccc(-c3ccc(-c4ccccc4)cc3)cc2)nn1 | 79% | –
COC(=O)CCSC/C=C(\C)CCn1cc(CCc2ccc(-c3cccc(C#N)c3)cc2)nn1 | 30% | –
COC(=O)CCSC/C=C(\C)CCn1cc(CCC(C)C)nn1 | 77% | –
CC(C)=CCC/C(C)=C/CCc1cn(CCC(=O)O)nn1 | 75% | –
COC(=O)CCSC/C=C(\C)CCn1cc(CCc2ccc(-c3ccccc3)cc2)nn1 | 14% | inhibition [5]: Active; IC50 [6]: 8 µM; IC50 (MEF [2]): > 100 µM; IC50 (MEF [3]): 33 µM; IC50 [4]: 0.8 µM
CC(C)=CCC/C(C)=C/CC/C(C)=C/CSc1ccccc1C(=O)O [SALIRASIB] | – | IC50 [4]: 25.5 µM
CC(C)=CCC/C(C)=C/CC/C(C)=C/Cc1cn(CCCCC(=O)O)nn1 | 73% | –
COC(=O)CCSC/C=C(\C)CCn1cc(-c2ccsc2)nn1 | 82% | –
COC(=O)CCSC/C=C(\C)CCn1cc(CCc2ccccc2-c2ccccc2)nn1 | 74% | –
CC(C)=CCC/C(C)=C/CCc1cn(CCCC(=O)O)nn1 | 90% | –
CC(C)=CCC/C(C)=C/CC/C(C)=C/Cc1cn(CCCC(=O)O)nn1 | 83% | –
CC(C)=CCC/C(C)=C/CC/C(C)=C/Cc1cn(CCC(=O)O)nn1 | 53% | –

Second part, led by results:

Activity [1] | Structure (SMILES) | also measured
77% | C/C(=C\CSCCC(=O)O)CCn1cc(-c2cccc3ccccc23)nn1 | –
87% | COc1ccc(-c2cn(CC/C(C)=C/CSCCC(=O)O)nn2)cc1 | –
89% | C/C(=C\CSCCC(=O)O)CCn1cc(COc2ccccc2)nn1 | –
63% | C/C(=C\CSCCC(=O)O)CCn1cc(CCc2ccc(-c3cccs3)cc2)nn1 | –
82% | COC(=O)CCSC/C=C(\C)CCn1cc(-c2cccc3ccccc23)nn1 | IC50 (MEF [2]): > 100 µM; IC50 (MEF [3]): 96 µM
74% | C/C(=C\CSCCC(=O)O)CCn1cc(CCc2cccc(-c3ccccc3)c2)nn1 | –
69% | COC(=O)CCSC/C=C(\C)CCn1cc(CCc2ccccc2)nn1 | IC50 [4]: 41 µM
77% | CCCCCc1cn(CC/C(C)=C/CSCCC(=O)O)nn1 | –
89% | COC(=O)CCSC/C=C(\C)CCn1cc(-c2ccccc2)nn1 | –
82% | C/C(=C\CSCCC(=O)O)CCn1cc(Cc2ccccc2)nn1 | –
43% | C/C(=C\CSCCC(=O)O)CCn1cc(CCc2ccc(-c3ccccc3)cc2)nn1 | –
75% | C/C(=C\CSCCC(=O)O)CCn1cc(CCc2ccccc2)nn1 | –
89% | COC(=O)CCSC/C=C(\C)CCn1cc(COc2ccccc2)nn1 | –
67% | COC(=O)CCSC/C=C(\C)CCn1cc(COc2ccc(-c3ccccc3)cc2)nn1 | –
88% | C/C(=C\CSCCC(=O)O)CCn1cc(-c2ccccc2)nn1 | –
80% | C/C(=C\CSCCC(=O)O)CCn1cc(-c2ccsc2)nn1 | –
72% | C/C(=C\CSCCC(=O)O)CCn1cc(CCC(C)C)nn1 | –
80% | COC(=O)CCSC/C=C(\C)CCn1cc(Cc2ccccc2)nn1 | –
75% | C/C(=C\CSCCC(=O)O)CCn1cc(COc2ccc(-c3ccccc3)cc2)nn1 | –
